Measured values from ChEMBL document CHEMBL4028911, “Discovery of a Small-Molecule Bromodomain-Containing Protein 4 (BRD4) Inhibitor That Induces AMP-Activated Protein Kinase-Modulated Autophagy-Associated Cell Death in Breast Cancer” (J Med Chem, 2017).
Activity calls are given as the source filed them. No cut-off for these calls is given here.

Legend:
MDA-MB-231 [1] = assay: Antiproliferative activity against human MDA-MB-231 cells after 24 hrs by MTT assay; assay type: functional, cell-based; conditions: MDA-MB-231, 24 h
MCF7 [2] = assay: Antiproliferative activity against human MCF7 cells after 24 hrs by MTT assay; assay type: functional, cell-based; conditions: MCF7, 24 h
[3] = target: Bromodomain-containing protein 4 (Homo sapiens, UniProt O60885); assay: Inhibition of His/thioredoxin-tagged human recombinant BRD4 bromodomain-1 (43 to 166 residues) expressed in Escherichia coli BL21 Star (DE3) pre-incubated for 30 mins followed by biotinylated histone peptide H4 addition measured after 30 mins by AlphaScreen assay
MCF7 [4] = assay: Induction of autophagy in human MCF7 cells assessed as downregulation of p62/SQSTM1 expression at […] by Western blot analysis; assay type: functional, cell-based
MDA-MB-231 [5] = assay: Induction of autophagy in GFP/mRFP treated human MDA-MB-231 cells assessed as induction of LC3 puncta at 150 uM by fluorescence microscopic analysis; assay type: functional, cell-based
Method in brief: (§1)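 MCF-7 or MDA-MB-231 cells transfected with GFP/mRFP-LC3 plasmid, then treated with 150 µM for indicated times. GFP-LC3 puncta observed by fluorescence microscopy.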

MCF7 [6] = assay: Induction of autophagy in GFP/mRFP treated human MCF7 cells assessed as induction of LC3 puncta at 150 uM by fluorescence microscopic analysis; assay type: functional, cell-based; method in brief: as §1
MDA-MB-231 [7] = assay: Induction of autophagy in human MDA-MB-231 cells assessed as downregulation of p62/SQSTM1 expression at […] by Western blot analysis; assay type: functional, cell-based

SMILES | IC50 (MDA-MB-231 [1]) | IC50 (MCF7 [2]) | IC50 [3] | Activity (MCF7 [4]) | Activity (MDA-MB-231 [5]) | Activity (MCF7 [6]) | Activity (MDA-MB-231 [7])
O=c1[nH]c(-c2ccc(O)cc2)nc2sc3c(c12)CCCCC3 | 3.29 µM | 1.56 µM | 0.56 µM | – | – | – | –
CN1CCc2c(sc3nc(-c4cccc(Br)c4)[nH]c(=O)c23)C1 | 8.31 µM | 2.17 µM | 1.04 µM | – | – | – | –
O=c1[nH]c(-c2cccc(Br)c2)nc2sc3c(c12)CCCCC3 | > 30 µM | 18.5 µM | 5.73 µM | – | – | – | –
O=c1[nH]c(-c2cccc(O)c2)nc2sc3c(c12)CCCCC3 | 17.4 µM | 13.2 µM | 3.98 µM | – | – | – | –
CN1CCc2c(sc3nc(-c4cccc(O)c4)[nH]c(=O)c23)C1 | > 30 µM | > 30 µM | > 10 µM | – | – | – | –
COc1cc(OC)c2c(=O)[nH]c(-c3cc(C)c(OCCO)c(C)c3)nc2c1 [APABETALONE] | 155 µM | 140 µM | – | Active | Active | Active | Active
Cc1cc(-c2nc3sc4c(c3c(=O)[nH]2)CCC(C)C4)cc(C)c1O (configuration not stated) | 9.42 µM | 5.59 µM | 3.24 µM | – | – | – | –
O=c1[nH]c(-c2ccc(C(F)(F)F)cc2)nc2sc3c(c12)CCN(Cc1ccccc1)C3 | > 30 µM | > 30 µM | > 10 µM | – | – | – | –
O=c1[nH]c(Cc2ccc(-c3ccccc3)cc2)nc2sc3c(c12)CCCCC3 | > 30 µM | > 30 µM | > 10 µM | – | – | – | –
O=c1[nH]c(-c2ccccc2)nc2sc3c(c12)CCN(Cc1ccccc1)C3 | > 30 µM | > 30 µM | > 10 µM | – | – | – | –
CCCc1cc2c(=O)[nH]c(-c3cccc(OC)c3)nc2s1 | > 30 µM | > 30 µM | > 10 µM | – | – | – | –
CCCc1cc2c(=O)[nH]c(-c3ccc(O)cc3)nc2s1 | 28.4 µM | > 30 µM | 8.59 µM | – | – | – | –
O=c1[nH]c(-c2ccc(Br)cc2)nc2sc3c(c12)CCCCC3 | > 30 µM | > 30 µM | > 10 µM | – | – | – | –
CC1CCc2c(sc3nc(Cc4ccccc4)[nH]c(=O)c23)C1 (configuration not stated) | > 30 µM | > 30 µM | > 10 µM | – | – | – | –
CN1CCc2c(sc3nc(-c4ccc(C(F)(F)F)cc4)[nH]c(=O)c23)C1 | 22.2 µM | > 30 µM | > 10 µM | – | – | – | –
O=c1[nH]c(-c2ccc(C(F)(F)F)cc2)nc2sc3c(c12)CCCCC3 | > 30 µM | > 30 µM | > 10 µM | – | – | – | –
O=c1[nH]c(-c2ccc(Br)cc2)nc2sc3c(c12)CCCC3 | > 30 µM | > 30 µM | > 10 µM | – | – | – | –
O=c1[nH]c(-c2ccccc2)nc2sc3c(c12)CCC3 | > 30 µM | > 30 µM | > 10 µM | – | – | – | –
O=c1[nH]c(Cc2ccccc2)nc2sc3c(c12)CCCCC3 | 5.8 µM | 4.5 µM | 0.82 µM | – | – | – | –
COc1ccccc1-c1nc2sc3c(c2c(=O)[nH]1)CCN(C)C3 | 8.19 µM | 5.6 µM | 2.47 µM | – | – | – | –
Cc1cc(-c2nc3sc4c(c3c(=O)[nH]2)CCC4)cc(C)c1O | 23.1 µM | 18.5 µM | 6.38 µM | – | – | – | –
O=c1[nH]c(-c2cccc(Br)c2)nc2sc3c(c12)CCC3 | > 30 µM | > 30 µM | > 10 µM | – | – | – | –
COc1ccccc1-c1nc2sc3c(c2c(=O)[nH]1)CCC3 | 5.34 µM | 2.22 µM | 0.78 µM | – | – | – | –
O=c1[nH]c(-c2ccc(O)cc2)nc2sc3c(c12)CCN(Cc1ccccc1)C3 | > 30 µM | 17 µM | 6.37 µM | – | – | – | –
Oc1nc(-c2ccccc2)nc2sc3c(c12)CCCC3 | > 30 µM | > 30 µM | > 10 µM | – | – | – | –

SMILES | IC50 (MDA-MB-231 [1]) | IC50 (MCF7 [2]) | IC50 [3] | Activity (MCF7 [4]) | Activity (MDA-MB-231 [5]) | Activity (MCF7 [6]) | Activity (MDA-MB-231 [7])
Cc1sc2c(c1C)C(c1ccc(Cl)cc1)=N[C@@H](CC(=O)OC(C)(C)C)c1nnc(C)n1-2 | 33 µM | 28.8 µM | – | – | – | – | –
Cc1cc(-c2nc3sc4c(c3c(=O)[nH]2)CCN(Cc2ccccc2)C4)cc(C)c1O | > 30 µM | > 30 µM | > 10 µM | – | – | – | –
O=c1[nH]c(-c2ccc(Br)cc2)nc2sc3c(c12)CCC3 | > 30 µM | 21.3 µM | 8.94 µM | – | – | – | –
CN1CCc2c(sc3nc(-c4ccc(O)cc4)[nH]c(=O)c23)C1 | 8.29 µM | 5.48 µM | 0.72 µM | – | – | – | –
O=c1[nH]c(-c2ccc(C(F)(F)F)cc2)nc2sc3c(c12)CCC3 | 14.7 µM | 8.39 µM | 1.53 µM | – | – | – | –
CC1CCc2c(sc3nc(-c4ccc(O)cc4)[nH]c(=O)c23)C1 (configuration not stated) | 22.9 µM | 12.2 µM | 4.31 µM | – | – | – | –
CC1CCc2c(sc3nc(-c4ccc(C(F)(F)F)cc4)[nH]c(=O)c23)C1 (configuration not stated) | > 30 µM | > 30 µM | > 10 µM | – | – | – | –
CC1CCc2c(sc3nc(Cc4ccc(-c5ccccc5)cc4)[nH]c(=O)c23)C1 (configuration not stated) | > 30 µM | > 30 µM | > 10 µM | – | – | – | –
COc1cccc(-c2nc3sc4c(c3c(=O)[nH]2)CCCC4)c1 | > 30 µM | > 30 µM | > 10 µM | – | – | – | –
CCCc1cc2c(=O)[nH]c(-c3cccc(Br)c3)nc2s1 | > 30 µM | > 30 µM | > 10 µM | – | – | – | –
COc1cccc(-c2nc(=O)c3c4c(sc3[nH]2)CC(C)CC4)c1 (configuration not stated) | > 30 µM | > 30 µM | > 10 µM | – | – | – | –
CC1CCc2c(sc3nc(-c4cc(F)c(F)c(F)c4)[nH]c(=O)c23)C1 (configuration not stated) | > 30 µM | > 30 µM | > 10 µM | – | – | – | –
CC1CCc2c(sc3nc(-c4ccccc4)[nH]c(=O)c23)C1 (configuration not stated) | > 30 µM | > 30 µM | > 10 µM | – | – | – | –
O=c1[nH]c(Cc2ccccc2)nc2sc3c(c12)CCC3 | > 30 µM | > 30 µM | > 10 µM | – | – | – | –
CC1CCc2c(sc3nc(-c4ccc(Br)cc4)[nH]c(=O)c23)C1 (configuration not stated) | > 30 µM | > 30 µM | > 10 µM | – | – | – | –
CC1CCc2c(sc3nc(-c4cccc(O)c4)[nH]c(=O)c23)C1 (configuration not stated) | > 30 µM | > 30 µM | > 10 µM | – | – | – | –
CC1CCc2c(sc3nc(-c4cccc(Br)c4)[nH]c(=O)c23)C1 (configuration not stated) | 16.3 µM | 2.69 µM | 1.02 µM | – | – | – | –
O=c1[nH]c(-c2ccc(F)cc2F)nc2sc3c(c12)CCCC3 | > 30 µM | > 30 µM | > 10 µM | – | – | – | –
O=c1[nH]c(-c2ccc(O)cc2)nc2sc3c(c12)CCCC3 | > 30 µM | 22.8 µM | 7.32 µM | – | – | – | –
Cc1cc(-c2nc3sc4c(c3c(=O)[nH]2)CCCC4)cc(C)c1O | 27.8 µM | 24.9 µM | 6.93 µM | – | – | – | –
CCCc1cc2c(=O)[nH]c(Cc3ccc(-c4ccccc4)cc3)nc2s1 | > 30 µM | > 30 µM | > 10 µM | – | – | – | –
Cc1cc(-c2nc3sc4c(c3c(=O)[nH]2)CCCCC4)cc(C)c1O | 8.31 µM | 2.81 µM | 0.49 µM | – | – | – | –
O=c1[nH]c(-c2ccc(C(F)(F)F)cc2)nc2sc3c(c12)CCCC3 | > 30 µM | 28.1 µM | > 10 µM | – | – | – | –
COc1cccc(-c2nc3sc4c(c3c(=O)[nH]2)CCN(Cc2ccccc2)C4)c1 | > 30 µM | > 30 µM | > 10 µM | – | – | – | –
CN1CCc2c(sc3nc(Cc4ccc(-c5ccccc5)cc4)[nH]c(=O)c23)C1 | > 30 µM | > 30 µM | > 10 µM | – | – | – | –
